Sampled rows, rich in hits. Any-hit rate of the full collection: about 1.5%.
T cell modulator – modulators of CD8 T cell-vesicle binding, primary screen, mouse 2C CD8+ T cells, flow cytometry | 2C CD8+ T cell-vesicle binding; stronger effect = lower value | response (vesicle binding), % at 7 µM | actives 0.068% (n = 330,000) | AID 2052, 2009;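 active means response, share of CD8 T cells binding vesicles, and their 90th percentile fluorescence all below set limits, cut at about 80% in these data, passing the limit was not always enough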;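 further: values below 100% mean blocked vesicle binding to the CD8+ T cells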
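System: murine 2C transgenic CD8+ T lymphocytes; also added: QL9-loaded Drosophila micro-vesicles; times: binding 1.5 h at 37 °C; measured by: flow cytometry, PE anti-B7-1 (FL2) versus Alexa647 anti-CD8 (FL8), PFA-fixed; control set: Peptide-free naked vesicles (low) and QL9 vesicles with 0.7% DMSO vehicle (high)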
HDAC3 inh – HDAC3 deacetylase inhibitors, primary screen, biochemical, fluorescence, cell-free homogeneous; Histone deacetylase 3 (Homo sapiens), O15379; recombinant HDAC3, fluorogenic peptide/trypsin coupled; inhibition, % at 8.3 µM; actives 0.15% (n = 320,000); AID 2718, 2010; in the data active means inhibition above about 26%, passing the limit was not always enough
LANA-H2B inh – blockers of LANA interaction with H2A/H2B – biochemical, FP readout, HTS, primary screen; actives 0.6% (n = 320,000); inhibition, % (concentration not given with the values); cell-free LANA-H2A/H2B peptide, fluorescence polarization; Protein LANA1 (Human herpesvirus 8 type P (isolate GK18)), Q9QR71; in the data active means inhibition mostly above about 10%, no sharp cut-off; inactive means mostly below about 6.7%
Arrestin-AP2 inh – inhibitors of beta-arrestin/AP2 binding, primary screen, biochemical, GPCR trafficking, flow cytometry; beta-arrestin 1 C-terminal peptide binding to AP2 beta2-adaptin appendage (human); FITC-arrestin peptide / GST-AP2 beads; AP2 beta2 appendage carries R879A mutation; inhibition, % at 10 µM; actives 0.31% (n = 340,000); AID 504490, 2011;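 active means inhibition above a set limit, near 3 SD of compounds lacking own fluorescence, cut at about 54% in these data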;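 further: plate controls were DMSO wells for no effect and 5 µM unlabelled arrestin peptide for full effect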
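Test system: GST-tagged AP2 beta2-adaptin appendage (R879A) on 4 µm glutathione beads; also added: fluorescein-tagged arrestin peptide at 50 nM final; timing: 12 min plus 1 h, RT; signal: flow cytometry, FL1 (488/535 nm); read-out: percent drop in bead-associated FITC signal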
DSG3 Ab inh – inhibitors of pemphigus antibody binding to DSG3, primary screen, biochemical, bead-based, flow cytometry, scFv-GFP. AID 588358, 2011. DSG3-coupled beads, scFv-anti-DSG3-GFP binding; stronger effect = lower value. actives 0.48% (n = 310,000). binding (percent of control), % at 10 µM;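 active means binding more than 3 SD below its plate's average and above zero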;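 further: hits lower antibody fragment binding to DSG3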
The depositor's hits bear a star; i = inactive; x = no result given; + = active, no number.

SMILES	T cell modulator	HDAC3 inh	LANA-H2B inh	Arrestin-AP2 inh	DSG3 Ab inh
Cc1ccc(NS(=O)(=O)c2ccc(NC(=O)c3ccccc3C(=O)O)cc2)cc1C	151	-6	3	5	108
CCn1c2ccccc2c2cc(NC(=O)COC(=O)c3ccccc3F)ccc21	169	x	x	-7	108
COc1ccc(N(CC(=O)Nc2ccccc2C)S(=O)(=O)c2ccccc2[N+](=O)[O-])c(OC)c1	555	1	-12	33	24*
NNC(=O)C1CC(O)CN1S(=O)(=O)c1ccc2ccccc2c1 (stereo not drawn)	80	-4	3	-12	112
C=CCN1C(=O)/C(=C/c2ccsc2)SC1=S	104	12	-6	7	77
C/C(=C\c1ccccc1)C(=O)n1nnc2ccccc21	321	28*	2	29	96
CC(C)[N+]1=C2C=CC=CC=C2SC12C([N+](=O)[O-])=CC(=[N+]([O-])[O-])C=C2[N+](=O)[O-] (stereo not drawn)	259	-12	-1	23	66*
COc1ccccc1NC(=O)/C(=C\c1cccs1)NC(=O)c1ccco1	119	4	+	5	83
COc1cc(C(=O)Nc2nnc(CC(=O)N3CCOCC3)s2)cc(OC)c1OC	97	-5	17*	14	101
C=CCNC(=S)N1CCN(Cc2ccccc2)CC1	571	-1	18*	20	102
CCc1noc(C)c1C(=O)N(C)CC(=O)Nc1ccc(Cl)c(Cl)c1	426	1	-2	-1	98
COc1ccc(-c2csc(NC(=O)c3cc(C)on3)c2C#N)cc1OC	236	7	0	4	79*
O=C(COc1ccc(Cl)cc1)OCC(=O)c1ccc[nH]1	0	1	-2	-4	107
COc1ccc(COC(=O)CCc2cc(OC)c(OC)c(OC)c2)cc1F	x	x	x	45	101
CC(=O)Nc1ccc(S(=O)(=O)NC(CSc2ccc(C(=O)O)cc2[N+](=O)[O-])C(=O)O)cc1 (stereo not drawn)	826	-2	0	-6	98
CCOC(=O)CC1(NC(=O)c2cc(COc3cccc(OC)c3)on2)CCCCC1	213	3	0	-4	81*
CCOC(=O)C1CCCN(C(=O)c2cc(CN3C(=O)c4ccccc4C3=O)ccc2OC)C1 (stereo not drawn)	242	-4	28*	10	111
O=C(NNc1c(F)c(F)cc(F)c1F)c1cc2ccccc2oc1=O	0.0*	1	2	-10	x
Nc1nc2c(c(=O)[nH]1)C(c1cccc3ccccc13)C1=C(N2)c2ccccc2C1=O (stereo not drawn)	x	x	x	-1	41*
CCC(CC)C1=NN2C(=N)/C(=C/c3ccc(OC(=O)c4ccco4)cc3)C(=O)N=C2S1	476	32*	5	-1	99
CC(=O)c1c(C)[nH]c(C(=O)Nc2cccc(C)n2)c1C	348	-4	9.4*	-4	114
CCN(C(=O)COC(=O)C1CC1C)c1c(N)n(Cc2ccccc2)c(=O)[nH]c1=O (stereo not drawn)	x	x	x	-10	101
O=c1c2ccccc2[nH]c2ccc(F)cc12	364	-20	-6	-23	100
O=Cc1ccc2ccc3cccnc3c2n1	315	-3	1	7	115
O=c1c2cc(F)ccc2sn1-c1ccccc1	205	-6	-4	30	43*
COc1ccccc1OCC(=O)N1CCN(c2ccccc2OC)CC1	216	-6	3	-1	97
COC(=O)CCC(=O)c1ccn(S(=O)(=O)c2ccccc2)c1	228	2	9	3	108
CCOc1ccc(C(=O)OCC(=O)Nc2cc(S(=O)(=O)N3CCOCC3)ccc2N2CCOCC2)cc1	x	x	x	12	-19*
CN(C(=O)CSc1ncnc2sc3c(c12)CCCC3)C1CCS(=O)(=O)C1 (stereo not drawn)	380	-7	-1	6	92

Bioassay records deposited in PubChem BioAssay by several laboratories.
